Laboratory results published in PMC8434754 (Journal of the American Chemical Society, 2021).

What was measured:
AoiQ-FDH [1] = assay: flavin reductase activity, NADH consumption; type: biochemical, Aspergillus oryzae; details: no flavin reductase added; copurified FAD
Outline: (§1)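 Enzyme is the FDH domain of AoiQ, expressed as a standalone protein apart from its methyltransferase domain. Flavin reductase activity was followed by consumption of NADH or NADPH, with no exogenous flavin reductase added. Steady-state KM, kcat and kcat/KM were reported for each nicotinamide cofactor.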

AoiQ-FDH [2] = assay: flavin reductase activity, NADPH consumption; type: biochemical, Aspergillus oryzae; details: no flavin reductase added; copurified FAD
Outline: as §1

| Km (AoiQ-FDH [1]) [µM] | Km (AoiQ-FDH [2]) [µM] | Structure (SMILES) |
| --- | --- | --- |
| 43.5 ± 3.6 | – | NC(=O)C1=CN([C@@H]2O[C@H](COP(=O)(O)OP(=O)(O)OC[C@H]3O[C@@H](n4cnc5c(N)ncnc54)[C@H](O)[C@@H]3O)[C@@H](O)[C@H]2O)C=CC1 [NADH] |
| – | 30.5 ± 6 | NC(=O)C1=CN([C@@H]2O[C@H](COP(=O)(O)OP(=O)(O)OC[C@H]3O[C@@H](n4cnc5c(N)ncnc54)[C@H](OP(=O)(O)O)[C@@H]3O)[C@@H](O)[C@H]2O)C=CC1 [NADPH] |
